Laboratory results: ChEMBL document CHEMBL4513216, “Probing the Open Global Health Chemical Diversity Library for Multistage-Active Starting Points for Next-Generation Antimalarials” (ACS Infect Dis, 2020)

Assay: Toxicity liver stage against HepG2, at 10uM
Type: cell-based
Design: test concentration 10 uM, cell line HepG2-A16-CD81EGFP
Conditions: human, HepG2-A16-CD81EGFP cells; read-out: INHIBITION
Summary of the method: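 Uninfected HepG2-A16-CD81EGFP cells, 3 × 10^3 per well, 1536-well, plated on prespotted compound at 10 μM final, parasite-free screening media added to match infected plates; puromycin 10 μM positive, DMSO 0.5% negative; run in parallel with 48 h PbLuc assay at 37 °C, 5% CO2; viability by CellTiter-Glo luminescence, normalized to controls.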

O=C(NCc1ccco1)[C@@H]1CCO[C@@H]2CCN(C3CCOCC3)C[C@H]21
cytotoxicity at 10 µM: -74.9%

Cc1nc(C2CCCN(C(=O)c3ccc(S(C)(=O)=O)cc3)C2)no1 (centres undefined)
cytotoxicity at 10 µM: -11.3%

COCCNC(=O)C(C)N1CCN(C)CC1 (centres undefined)
cytotoxicity at 10 µM: -1.21%

Cc1cc(NC(=O)NCC(CC(C)C)N2CCOCC2)n(C)n1 (centres undefined)
cytotoxicity at 10 µM: -15%

Cc1cnccc1NCCNC(=O)[C@H]1CNC[C@H](C(=O)N2CCCC2)C1
cytotoxicity at 10 µM: -124%

Cc1cnn(CCC(=O)N2CCN(c3ncccc3Cl)CC2)c1
cytotoxicity at 10 µM: 2.41%

O=C(c1cscn1)N1CCO[C@H]2[C@@H](Oc3ccccn3)CC[C@@H]21
cytotoxicity at 10 µM: -109%

Cc1nc(C)n(CC2CCCCN2CC(=O)Nc2ccncc2)n1 (centres undefined)
cytotoxicity at 10 µM: -0.344%

CCc1nc(CC(=O)N2CCC(C(=O)N3CCCC3)CC2)cs1
cytotoxicity at 10 µM: -2.71%

Cc1nc(-c2cccs2)ccc1C(=O)N1CCN(CC(C)O)CC1 (centres undefined)
cytotoxicity at 10 µM: -45.1%

O=C(CCCN1CCCCC1)N1CCN(C(=O)c2nc[nH]n2)CC1
cytotoxicity at 10 µM: 7.81%

CCN1C(=O)C[C@@H]2[C@@H]1CCN2S(=O)(=O)c1cccc(C)c1
cytotoxicity at 10 µM: 1.29%

O=C(CSc1nnc(N2CCCC2)s1)NC(=O)Nc1ccccc1
cytotoxicity at 10 µM: 3.59%

CNc1cc(C(=O)N2CCC3(CC2)Nc2ccccc2NC3=O)ccn1
cytotoxicity at 10 µM: 3.46%

C1CC(CN2CC[C@@H]3O[C@@H](c4nnc(C5CC5)o4)C[C@H]3C2)CCO1
cytotoxicity at 10 µM: 5.35%

CCc1nnc(CN(CC)C(=O)C2CC(=O)N(Cc3cccnc3)C2)o1 (centres undefined)
cytotoxicity at 10 µM: 2.3%

Cc1ccc(CN(CCCn2ccnc2)Cc2[nH]cnc2C)s1
cytotoxicity at 10 µM: -22.8%

Cc1ccc(-c2nc(CC(=O)NCC(C)N3CCOCC3)cs2)o1 (centres undefined)
cytotoxicity at 10 µM: -47.5%

CN(CC(=O)NC1CC1)C(=O)c1csc(Br)c1
cytotoxicity at 10 µM: -0.872%

CCOC(=O)CCC(=O)N1CC(c2nc(Cc3ccccc3)no2)C1
cytotoxicity at 10 µM: -2.42%

COc1ccc2c(c1)CCCC2CC(=O)NCC(=O)O (centres undefined)
cytotoxicity at 10 µM: -4.31%

O=c1[nH]nc2c(S(=O)(=O)N3CCOCC3)cccn12
cytotoxicity at 10 µM: -1.7%

CCNC(c1cccnc1)c1cc(C)cc(C)c1 (centres undefined)
cytotoxicity at 10 µM: 2.77%

CN(C)c1ccccc1C(=O)N1CCOC2(CNCCOC2)C1 (centres undefined)
cytotoxicity at 10 µM: -1.08%

COc1ccc(C(C)NC(=O)C2CCN(S(C)(=O)=O)CC2)cc1C (centres undefined)
cytotoxicity at 10 µM: -7.5%

CC(C)Oc1ncccc1CNC(=O)c1ccccn1
cytotoxicity at 10 µM: -21.3%

CN(Cc1ccsc1)C(=O)c1n[nH]c(N)c1-c1ccccc1
cytotoxicity at 10 µM: -6.27%

O=C(c1ncoc1C1CCCO1)N1CCC2(CCCCC2)CC1 (centres undefined)
cytotoxicity at 10 µM: -7%

O=C(NC(c1ccc(Cl)cc1)c1cccnc1)C1CC1 (centres undefined)
cytotoxicity at 10 µM: -3.94%

COC(=O)c1c(C(F)(F)F)cnc(OC)c1Cl
cytotoxicity at 10 µM: 7.03%

CN1CCC(N2CCOC3(CCCC3)C2)C1=O (centres undefined)
cytotoxicity at 10 µM: -6.52%

O=C(c1[nH]nc(C2CC2)c1Cl)N1CCN(C2CC2)CC1
cytotoxicity at 10 µM: -5.58%

Cn1ccc2ccc(C(=O)N3CCN(C(=O)N4CCOCC4)CC3)cc21
cytotoxicity at 10 µM: -21.1%

COc1ncc(-c2cc(-c3ccn(C)c3)nc(N)c2C#N)cn1
cytotoxicity at 10 µM: 0.471%

CC[C@H]1CN2CC[C@H]1C[C@@H]2CNC(=O)Nc1cc(OC)cc(OC)c1
cytotoxicity at 10 µM: 3.39%

CC(=O)NC1CCN(C(=O)Nc2cccc(C(F)(F)F)c2)CC1
cytotoxicity at 10 µM: -6.74%

C/C=C(\C)CN1C[C@H](NC(=O)c2cc[nH]c2C)[C@@H](C2CC2)C1
cytotoxicity at 10 µM: 4.96%

Cc1nc(CN2C(=O)CC[C@@H]3[C@H]2CCN3C(=O)C2CCOCC2)cs1
cytotoxicity at 10 µM: -81.3%

CN(c1nc(CSc2nnc(Cn3cncn3)o2)cs1)C1CC1
cytotoxicity at 10 µM: 6.6%

CCN(CC)C(=O)CN(C)C(=O)c1ccc(-c2ccsc2)nc1C
cytotoxicity at 10 µM: 18.1%

Cc1nc(CN(Cc2ccccc2)C2CCS(=O)(=O)C2)oc1C (centres undefined)
cytotoxicity at 10 µM: -8.13%

COCCCC1(CO)CCCN(CCc2ccccc2)C1 (centres undefined)
cytotoxicity at 10 µM: -9.99%

O=C1CN(C(=O)c2cc3ccc(Br)cc3[nH]2)CCN1
cytotoxicity at 10 µM: 0.549%

N#Cc1ccnc(N2CCC(NCCN3CCOCC3)CC2)c1
cytotoxicity at 10 µM: -43.4%

COCCC(=O)N1CCC(c2nc(O)cc(-c3ccncc3)n2)C1 (centres undefined)
cytotoxicity at 10 µM: -25%

CC(C)(C)c1nc(CNC2CCCN(c3cccnn3)C2)no1 (centres undefined)
cytotoxicity at 10 µM: 4.93%

CN(C)CC1(O)CCN(Cc2cnc3c(-c4ccccc4)cnn3c2)C1 (centres undefined)
cytotoxicity at 10 µM: -6.16%

O=c1c(-c2ccnc(NC3CCOCC3)n2)cnc2sc(Cl)cn12
cytotoxicity at 10 µM: -0.962%

Cc1ccc2oc(C(=O)N3CCCC(n4cccn4)C3)cc2n1 (centres undefined)
cytotoxicity at 10 µM: -3.89%

CCn1ccnc1CN1CCC(Oc2ccccc2F)(C(=O)O)CC1
cytotoxicity at 10 µM: 6.84%

COc1ccc(F)cc1C(C)NC(=O)NCCCn1cncn1 (centres undefined)
cytotoxicity at 10 µM: -17.8%

CCCn1ncc(C(=O)N(CCOC)Cc2c(C)nn(CC)c2C)c1C
cytotoxicity at 10 µM: -4.97%

CC(C)(C)C(=O)N1C[C@H](c2ccsc2)[C@H]2CN(C3CCCCC3)CC[C@H]21
cytotoxicity at 10 µM: 5.9%

CCN1CCN(C2CCN(Cc3nc4ccccc4o3)CC2)C1=O
cytotoxicity at 10 µM: 5.61%

O=C(Nc1ccc(-n2cncn2)c(F)c1)C1CCN(C(=O)C2CC2)CC1
cytotoxicity at 10 µM: -2.83%

Cc1csc(N2CCN(Cc3ccccn3)CC2)n1
cytotoxicity at 10 µM: 6.14%

O=C(NC[C@]12COC[C@H]1CN(Cc1ccncc1)C2)c1ccno1
cytotoxicity at 10 µM: -72.1%

Cn1c(CCNC(=O)CC[C@@H]2CCCN3CCCC[C@H]23)n[nH]c1=O
cytotoxicity at 10 µM: 4.13%

CC(O)CNCc1c[nH]nc1-c1cc2ccccc2o1 (centres undefined)
cytotoxicity at 10 µM: 0.788%

CCCc1cc(=O)n(CC(=O)NCCOC)c(-n2nc(C)cc2C)n1
cytotoxicity at 10 µM: 1.69%

CCn1cc(-c2cc(C(F)(F)F)nn2CCC#N)cn1
cytotoxicity at 10 µM: 3.93%

O=C(NS(=O)(=O)c1cccc(F)c1)c1ccccc1F
cytotoxicity at 10 µM: 9.39%

NCCc1nc(N[C@@H](CO)c2ccccc2)c2ccccc2n1
cytotoxicity at 10 µM: 9.24%

Cc1csc(C(=O)N2CCCC(c3[nH]ncc3S(C)(=O)=O)C2)c1 (centres undefined)
cytotoxicity at 10 µM: -3.17%

Cc1cccc(C(=O)N2CCN(S(C)(=O)=O)[C@@H](C)C2)c1C
cytotoxicity at 10 µM: 3.46%

CN(CCCc1cnn(C)c1)C(=O)C1COc2ccccc2C1 (centres undefined)
cytotoxicity at 10 µM: -5.91%

Cc1nnc(NC(=O)NCc2ccnc(N(C)C)c2)s1
cytotoxicity at 10 µM: -10.2%

Cc1c(Br)cnn1CCC(=O)N(C)Cc1c(Cl)cnn1C
cytotoxicity at 10 µM: -13.7%

Cc1nc(C)n(CC2CCCN2CCOc2ccccc2C#N)n1 (centres undefined)
cytotoxicity at 10 µM: -4.17%

Cc1[nH]c(=O)[nH]c(=O)c1CN1CCCC(CCc2ccc(F)c(F)c2)C1 (centres undefined)
cytotoxicity at 10 µM: 1.4%

Cc1ccc(-c2cc(CNC(=O)N3CCC(CO)CC3)on2)cc1
cytotoxicity at 10 µM: -7.69%

COCCN1C(=O)[C@@H]2CC[C@H]1CN(C(=O)CCc1n[nH]c(C)c1C)C2
cytotoxicity at 10 µM: 13.5%

CCOc1ncccc1NC(=O)c1cc(C)sc1C
cytotoxicity at 10 µM: -6.81%

Cc1nc(CN2CCC3(CCN(C(=O)c4ccoc4C)CC3)C2)cs1
cytotoxicity at 10 µM: -5.19%

CNc1nc(N2C[C@H](NC(=O)CCOC)[C@@H](C3CC3)C2)nc2c1CCC2
cytotoxicity at 10 µM: 9.62%

Cc1noc(-c2ccnc(N3CCN(C4CCOCC4)CC3)c2)n1
cytotoxicity at 10 µM: 1.83%

CCn1cc(-n2cc3nc(N4CCCC4)[nH]cc-3c2=O)cn1
cytotoxicity at 10 µM: 2.77%

CCN(CCO)C[C@@H]1CN(c2nc(C)cc(C)n2)C[C@@H]1CO
cytotoxicity at 10 µM: -5.34%

O=C(NCc1ccccc1CN1CCCC1=O)Nc1nccs1
cytotoxicity at 10 µM: 9.66%

CO[C@@]1(C)C[C@@H](O)C12CCN(C(=O)C1(c3ccccc3F)CC1)CC2
cytotoxicity at 10 µM: 3.47%

CC(=O)N1N=C(c2ccccc2)OC1C(=O)NCCc1ccc(C)cc1 (centres undefined)
cytotoxicity at 10 µM: 0.0915%

CCCn1nc(C)c(-c2cncn2CC2(N(C)C)CCC(C)CC2)c1C (centres undefined)
cytotoxicity at 10 µM: 9.35%

CCOCCC(=O)N1CC(=O)Nc2cc(Br)ccc21
cytotoxicity at 10 µM: 6.87%

COC(=O)N1C[C@@H]2CC[C@H]1CN(Cc1cscn1)C2
cytotoxicity at 10 µM: -9.25%

CCCN1CCN(C(=O)c2ccnc(N)c2)[C@H]2CS(=O)(=O)C[C@H]21
cytotoxicity at 10 µM: 2.77%

c1csc(-c2noc(COCC3CCCO3)n2)c1 (centres undefined)
cytotoxicity at 10 µM: -1.62%

CCn1cc(C(=O)NCc2csc(Br)c2)cn1
cytotoxicity at 10 µM: 4.84%

CC(C(N)=O)S(=O)(=O)Cc1cc(Cl)c2c(c1)OCO2 (centres undefined)
cytotoxicity at 10 µM: -14.2%

O=C(Nc1ccc(CCN2CCC(O)CC2)cc1)C1CCOCC1
cytotoxicity at 10 µM: -8.08%

Cc1ncsc1C(=O)NC1CCN(Cc2cccnc2)CC1
cytotoxicity at 10 µM: -7.49%

CC(C)c1noc(CN(CCC2CCCCC2)CC(N)=O)n1
cytotoxicity at 10 µM: 2.94%

CCCC(O)CN1CC(C)(C)CN(C(=O)c2ccccc2)CC1=O (centres undefined)
cytotoxicity at 10 µM: -0.295%

CN(Cc1cccc2cccnc12)C1CCS(=O)(=O)C1 (centres undefined)
cytotoxicity at 10 µM: -0.237%

CNC(=O)C(C)(C)N1CCC[C@H]1C(=O)NC1CCCC1
cytotoxicity at 10 µM: -3.01%

Cc1cc(N2CCCC2c2nc(C)cc(CCC(=O)O)n2)ncn1 (centres undefined)
cytotoxicity at 10 µM: -17.1%

Nc1nccnc1C1CN(C(=O)c2ccc3c(c2)OCO3)CCO1 (centres undefined)
cytotoxicity at 10 µM: -23.7%

NC(=O)c1cc2c(nc1CC1CCCCO1)CCC2 (centres undefined)
cytotoxicity at 10 µM: -5.4%

CNC(=O)C(NC(=O)c1ccn(C)c(=O)c1)c1ccccc1 (centres undefined)
cytotoxicity at 10 µM: 4.73%

CCc1cc(N(C)Cc2cc[nH]n2)n2nc(C)c(C)c2n1
cytotoxicity at 10 µM: 24%

CC(C)(C)CC(NC(=O)N1CCS(=O)(=O)CC1)C(F)(F)F (centres undefined)
cytotoxicity at 10 µM: 0.106%

CC(=O)Nc1nc(C2CCN(C(=O)c3cccnc3)CC2)cs1
cytotoxicity at 10 µM: -2.47%

CCc1nc2c(N3CCC4(CC3)CNC(=O)C4)ncnc2o1
cytotoxicity at 10 µM: -2%

CC(C)NC(=O)N1CCN(c2ccc(Cl)nn2)C(=O)C1
cytotoxicity at 10 µM: 5.01%

NC(=O)NC(=O)CCSCc1coc(-c2cccc(Cl)c2)n1
cytotoxicity at 10 µM: -1.23%

Cn1c(=O)c2c(c3ccccc31)OC(C)(C)CC2
cytotoxicity at 10 µM: 17.8%

Cc1ccc(CN(CCCn2ccnc2)Cc2cnn(C)c2)s1
cytotoxicity at 10 µM: -18%

O=C(c1cc2c(s1)CCN2C(=O)C1CC1)N1CCCC1
cytotoxicity at 10 µM: 2.62%

CCc1noc(C)c1C(=O)N1CCCN(Cc2cscn2)CC1
cytotoxicity at 10 µM: -0.448%

O=C(Nc1ccc(CCN2CCC(O)CC2)cc1)C1CCCOC1 (centres undefined)
cytotoxicity at 10 µM: -4.81%
